The list is not random: actives were taken first. Their share in the collection is about 3.2%.
PfHsp90 yeast 2: growth inhibition of yeast expressing Plasmodium Hsp90. inhibition, % at 9.4 µM. actives 0.32% (n = 310,000). S. cerevisiae expressing PfHsp90, BacTiter-Glo ATP, 48 h; yeast lacking PDR1 and PDR3 efflux regulators;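 active means every replicate shows inhibition above about 80%, whatever the replicate mean, limit read from the data; inconclusive means mean inhibition reaches the set limit but some replicate falls short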;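 further: 0% = DMSO neutral controls and 100% = 20 µM radicicol positive controls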
rRNA inh HTS: selective bacterial rRNA inhibition in E. coli; E. coli WT GFP vs humanized-ribosome RFP mutants, fluorescence, 24 h; active compounds read low; DMSO median 0, no signal -100; GFP signal change (wild-type ribosome), % (concentration not given with the values); actives 1.6% (n = 350,000);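 active means significant combined selectivity score with lowered wild-type GFP, culture density cut under 30%, mutant RFP and density less affected; inactive means any of these conditions unmet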
DENV2 CPE rescue: protects cells from dengue virus 2 cytopathic effect; CPE inhibition, % at 9.99 µM; AID 651640; DENV2-infected cells, cytopathic effect rescue, plate reader; actives 1.7% (n = 350,000); in the data active means CPE inhibition above about 20%, passing the limit was not always enough; inconclusive means no clear call, values can overlap the other calls; tested in BHK-21 cells;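 further: 0% = median of neutral control wells and 100% = median of positive control wells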
Cneo AK release: causes C. neoformans cell lysis; adenylate kinase release luminescence, 4 h; normalised: neutral wells 0, clomiphene wells 100; lysis activity, % at 15 µM; actives 0.2% (n = 360,000); AID 651654;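 active means mean lysis activity across replicates of at least 80%, whatever share of replicates individually reach that level; inactive means mean lysis activity below 80%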
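Material: C. neoformans cells; Schedule: 4 h static compound exposure, 37 °C, read 1 h post-reagent; Measured by: adenylate kinase release luminescence; Read-out: signal increase indicating cell lysis; Controls: Clomiphene as positive lysis control.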
S100A4 MyoIIA: blocks human S100A4 binding to myosin IIA peptide. P26447. S100A4/TAMRA-MyoIIA peptide fluorescence polarization. inhibition, % at 10.7 µM. actives 0.14% (n = 360,000). AID 652163;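 active means mean inhibition of at least 70% across replicates, with every replicate also reaching that level; inconclusive means mean inhibition reaches 70% but some replicates fall short; inactive means mean inhibition below 70%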
Target sequence (P26447 whole entry, looked up): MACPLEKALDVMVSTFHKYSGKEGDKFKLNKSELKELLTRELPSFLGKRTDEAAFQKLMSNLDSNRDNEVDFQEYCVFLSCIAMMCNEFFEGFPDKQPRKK
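Test system: S100A4 monomer protein. Medium: HEPES buffer with Ca2+, pH 7.2. Reagent: fluorescent myosin IIA peptide, 5 nM. Compound dosing: single-point compound testing. Timing: 5 min between mix addition and reading. Benchmarks: DMSO neutral and TFP positive wells.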
MLL AF4-AF9 inh: inhibitors of human MLL-AF4/AF9 interaction; AID 651704; inhibition, % at 10 µM; AlphaScreen, biotin-AF4 peptide binding to FLAG-AF9; actives 0.47% (n = 350,000);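 active means every replicate reaching a set inhibition limit, whatever the replicate mean, cut at about 25% in these data; inconclusive means mean inhibition reaches that limit but some replicates miss it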;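 further: 0% = plate neutral control median and 100% = total signal loss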
Target sequence (P42568 whole entry, looked up): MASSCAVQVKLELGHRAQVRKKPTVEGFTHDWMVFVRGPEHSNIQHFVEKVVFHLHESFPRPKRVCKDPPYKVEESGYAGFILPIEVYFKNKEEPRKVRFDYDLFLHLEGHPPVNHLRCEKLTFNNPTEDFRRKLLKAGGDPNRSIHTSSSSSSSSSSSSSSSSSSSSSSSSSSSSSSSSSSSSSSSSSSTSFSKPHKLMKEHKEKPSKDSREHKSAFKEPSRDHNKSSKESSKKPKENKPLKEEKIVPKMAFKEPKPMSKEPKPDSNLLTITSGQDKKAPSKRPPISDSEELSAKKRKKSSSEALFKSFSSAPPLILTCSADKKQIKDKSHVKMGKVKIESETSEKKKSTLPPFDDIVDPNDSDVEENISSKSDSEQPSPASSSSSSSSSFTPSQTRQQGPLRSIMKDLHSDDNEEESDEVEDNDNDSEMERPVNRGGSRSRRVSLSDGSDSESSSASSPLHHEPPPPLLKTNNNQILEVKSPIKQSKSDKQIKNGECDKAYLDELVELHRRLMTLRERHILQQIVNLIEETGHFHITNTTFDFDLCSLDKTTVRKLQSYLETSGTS
* marks the source's active call; other numbers are inactive results.

C[C@H](CO)N1C[C@H](C)[C@@H](CN(C)S(=O)(=O)c2ccc(Cl)cc2)Oc2c(NC(=O)c3nc4ccccc4s3)cccc2C1=O was read as rRNA inh HTS -2, DENV2 CPE rescue 25*, Cneo AK release -10, S100A4 MyoIIA -12 and MLL AF4-AF9 inh 0.
`COCC#Cc1ccc2c(c1)O[C@@H](CN(C)C(=O)c1ccccc1)[C@@H](C)CN([C@@H](C)CO)S2(=O)=O` gave rRNA inh HTS -3, DENV2 CPE rescue -5, Cneo AK release -3, S100A4 MyoIIA -2 and MLL AF4-AF9 inh 1.
For C[C@@H]1CN([C@H](C)CO)C(=O)c2ccccc2-c2ccccc2CO[C@@H]1CN(C)S(=O)(=O)c1ccccc1F the results were rRNA inh HTS -3.
`CCOC(=O)CN(C)Cc1cn(C)nc1-c1ccc(Oc2ccccc2)cc1` gave PfHsp90 yeast 2 -29, rRNA inh HTS -20*, DENV2 CPE rescue 3, Cneo AK release 2, S100A4 MyoIIA -25 and MLL AF4-AF9 inh 4.
For O=C(C[C@@H]1CC[C@H]2[C@@H](COC[C@@H](O)CN2C(=O)c2ccncc2)O1)NCc1ccc(-c2ccccc2)cc1 the results were rRNA inh HTS 0, DENV2 CPE rescue active, Cneo AK release -1, S100A4 MyoIIA inconclusive and MLL AF4-AF9 inh 4.
Screening O=C([C@@H]1[C@@H](CO)[C@@H]2Cn3c(ccc(C4=CCCCC4)c3=O)[C@H]1N2)N1CCCCC1 returned rRNA inh HTS 0, DENV2 CPE rescue 35*, Cneo AK release 35, S100A4 MyoIIA 18 and MLL AF4-AF9 inh -4.
For CN(C)C(CNC(=O)c1cc(S(=O)(=O)N2CCOCC2)ccc1Cl)c1cccs1 (configuration not stated) the results were PfHsp90 yeast 2 -11, rRNA inh HTS 1, DENV2 CPE rescue 2, Cneo AK release 0, S100A4 MyoIIA -1 and MLL AF4-AF9 inh -24.
CC(C)NC(=O)N(C)C[C@@H]1Oc2ccc(N)cc2C(=O)N(C)C[C@@H]1C was read as rRNA inh HTS 2.
`CCCC(=O)Nc1ccc2c(c1)OC[C@H](C)N(Cc1cncnc1)C[C@@H](C)[C@H](OC)CN(C)C2=O` gave rRNA inh HTS -4, DENV2 CPE rescue 5, Cneo AK release 1, S100A4 MyoIIA 4 and MLL AF4-AF9 inh -2.
Screening CCC(=O)N1CCCCN2[C@H](CO)[C@@H](c3ccc(-c4ccc(F)cc4)cc3)[C@@H]2C1 returned rRNA inh HTS 4, DENV2 CPE rescue -12, Cneo AK release 0, S100A4 MyoIIA inconclusive and MLL AF4-AF9 inh 1.
`O=C(NCc1ccco1)c1ccc(Cl)c(S(=O)(=O)Nc2ccccc2)c1` gave PfHsp90 yeast 2 12, rRNA inh HTS -12, DENV2 CPE rescue -1, S100A4 MyoIIA -4 and MLL AF4-AF9 inh 0.
Screening C[C@H](CO)N1C[C@H](C)[C@H](CN(C)S(C)(=O)=O)Oc2ccc(NC(=O)CCCCCC(=O)Nc3ccccc3N)cc2C1=O returned rRNA inh HTS 3, DENV2 CPE rescue -7, S100A4 MyoIIA -14 and MLL AF4-AF9 inh -5.
`COc1ccc(C(=O)c2sc3nc(-c4ccccc4)ccc3c2N)cc1` gave PfHsp90 yeast 2 -7.
For C[C@@H]1CN([C@H](C)CO)S(=O)(=O)c2ccc(C3=CCCCC3)cc2O[C@H]1CN(C)C(=O)C1CCCCC1 the results were rRNA inh HTS -5, DENV2 CPE rescue 3, Cneo AK release -1, S100A4 MyoIIA 18 and MLL AF4-AF9 inh 14.
COc1ccc(Nc2nc(NCc3ccco3)nc(N/N=C/c3ccccc3F)n2)cc1 was read as PfHsp90 yeast 2 -13, rRNA inh HTS -27*, DENV2 CPE rescue 0, Cneo AK release -2, S100A4 MyoIIA -3 and MLL AF4-AF9 inh 7.
`CO[C@H]1CN(C)C(=O)c2cc(NC(C)=O)ccc2OC[C@H](C)N(Cc2ccncc2)C[C@@H]1C` gave rRNA inh HTS 2, DENV2 CPE rescue 0, Cneo AK release -2, S100A4 MyoIIA -58 and MLL AF4-AF9 inh -2.
For CCN(C[C@H]1N[C@@](C)(C(=O)OC)[C@H]2C(=O)N(C)C(=O)[C@@H]12)C(=O)Nc1ccc(F)cc1 the results were PfHsp90 yeast 2 16, rRNA inh HTS 12, DENV2 CPE rescue -10, Cneo AK release 1, S100A4 MyoIIA 0 and MLL AF4-AF9 inh -1.
`CO[C@H]1/C=C/O[C@@]2(C)Oc3c(C)c(O)c4c(O)c(c5c(c4c3C2=O)NC2(CCN(CC(C)C)CC2)N=5)=NC(=O)/C(C)=C\C=C\[C@H](C)[C@H](O)[C@@H](C)[C@@H](O)[C@@H](C)[C@H](OC(C)=O)[C@@H]1C` gave PfHsp90 yeast 2 3, rRNA inh HTS -58, DENV2 CPE rescue 110*, Cneo AK release 2 and S100A4 MyoIIA 4.
`Nc1ccc(-c2nc3ccccc3[nH]2)cc1` gave PfHsp90 yeast 2 19, rRNA inh HTS -3, DENV2 CPE rescue 15, Cneo AK release 0, S100A4 MyoIIA 2 and MLL AF4-AF9 inh 0.
Screening CCOc1ccc(CCN2C(=S)N([C@@H](Cc3ccc(O)cc3)CN3CCC[C@@H]3CN3C(=S)NC[C@@H]3CC(C)C)C[C@@H]2CC(C)C)cc1 returned rRNA inh HTS 19, DENV2 CPE rescue 22*, Cneo AK release 2, S100A4 MyoIIA -3 and MLL AF4-AF9 inh 4.
`C[C@H]1CN([C@@H](C)CO)C(=O)Cc2cc(NS(=O)(=O)c3cccs3)ccc2O[C@@H]1CN(C)C(=O)Nc1ccccc1` gave rRNA inh HTS 3, DENV2 CPE rescue 0, Cneo AK release 0, S100A4 MyoIIA 3 and MLL AF4-AF9 inh -2.
For O=C(CSc1nnnn1C1CCCCC1)NCCc1ccccc1 the results were rRNA inh HTS -28*, DENV2 CPE rescue -6, Cneo AK release -1, S100A4 MyoIIA -8 and MLL AF4-AF9 inh 9.
For COc1ccc2c(c1)OC[C@H]1[C@H]2N2C(=O)c3cc(Br)ccc3NC(=O)[C@@]2(C)[C@H]1c1ccccc1 the results were PfHsp90 yeast 2 102* and Cneo AK release -4.
Screening C[C@H](CO)N1C[C@H](C)[C@@H](CN(C)Cc2ccc(-c3ccccc3)cc2)Oc2ccc(NC(=O)Nc3ccc(C(F)(F)F)cc3)cc2C1=O returned rRNA inh HTS 9, DENV2 CPE rescue -12, Cneo AK release 99*, S100A4 MyoIIA -9 and MLL AF4-AF9 inh -1.
